Converted amounts (≈) assume the structure as drawn. “Also recorded” adds a separate entry of the source.
Key:
[1] = test system: calcium/CaM-dependent kinase 2γ (CaMK2γ); test: CaM-dependent kinase assay; assay type: biochemical, Human; conditions: single concentration of 100 μM, in the presence of CaM
Procedure, shortened: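 ADP-Glo reaction with CaMK2γ (12 ng), 25 μM ATP and Autocamtide-2 substrate, carried out with CaM present. Test compound is at a single 100 μM from DMSO; incubation 60 min at room temperature. Luminescent readout gives percent enzyme activity relative to the reaction without compound. Run three times with at least two replicates per experiment; mean ± SEM.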

[2] = target: His-mHtt and GST-CaM (CaM–mHtt interaction) (Homo sapiens, UniProt P0DP23+P42858); test: CaM/mHtt AlphaScreen binding assay; conditions: read-out: AlphaScreen CaM–mHtt, IC50; triplicate
Procedure, shortened: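 His-mHtt (10 nM) preincubated 30 min with test compound, then GST-CaM (10 nM) added for 60 min at room temperature. Ni-chelate acceptor (10 μg/mL) and glutathione donor beads (15 μg/mL) are added for 2 h, then Alpha counts are read. Final 300–0.002 μM, triplicate; % inhibition normalized to DMSO controls.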

Kinetic solubility = assay type: physicochemical
PAMPA permeability = assay type: in vitro ADME
[3] = test system: mHtt toxicity in PC12 cells; test: Protection against mHtt toxicity in neuronal cell model for HD; assay type: cell-based; conditions: three different concentrations
Procedure, shortened: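 Each experiment run at least three times; values reported as mean ± standard error of the mean.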

[4] = target: death-associate protein kinase 1 (DAPK1) (Homo sapiens, UniProt P53355); test: CaM-dependent kinase assay; assay type: biochemical; conditions: single concentration of 100 μM, in the presence of CaM
Procedure, shortened: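 Recombinant DAPK1 (25 ng), run with ADP-Glo at 5 μM ATP with native swine myelin basic protein as substrate, in the presence of CaM. Test compound is added at a single 100 μM (DMSO) and reacted 60 min at room temperature. Luminescence is read, and activity is expressed as percent of the no-compound reaction. Three experiments, ≥2 replicates each; mean ± SEM.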

SH-SY5Y cells = test: Cytotoxicity assay; assay type: cell-based; conditions: SH-SY5Y cells, 24 h incubation, CellTiter-Glo
Procedure, shortened: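 SH-SY5Y cells seeded at 6000/well in 1:1 EMEM/F12 with 10% FBS. Exposure 24 h at 37 °C, then CellTiter-Glo luminescence read. Percent cytotoxicity normalized to DMSO controls.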

Chain of death-associate protein kinase 1 (DAPK1) (P53355 1-363): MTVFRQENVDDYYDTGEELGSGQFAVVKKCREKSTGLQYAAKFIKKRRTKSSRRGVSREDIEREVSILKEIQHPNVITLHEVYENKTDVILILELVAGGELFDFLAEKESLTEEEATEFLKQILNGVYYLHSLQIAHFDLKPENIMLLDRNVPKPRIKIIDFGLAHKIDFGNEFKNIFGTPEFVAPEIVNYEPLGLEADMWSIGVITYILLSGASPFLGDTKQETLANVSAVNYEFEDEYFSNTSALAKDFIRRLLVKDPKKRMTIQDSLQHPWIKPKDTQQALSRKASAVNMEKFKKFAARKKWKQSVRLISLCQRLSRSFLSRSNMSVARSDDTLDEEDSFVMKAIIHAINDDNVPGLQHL
Chain of His-mHtt and GST-CaM (CaM–mHtt interaction) (P42858 whole entry, one chain of several): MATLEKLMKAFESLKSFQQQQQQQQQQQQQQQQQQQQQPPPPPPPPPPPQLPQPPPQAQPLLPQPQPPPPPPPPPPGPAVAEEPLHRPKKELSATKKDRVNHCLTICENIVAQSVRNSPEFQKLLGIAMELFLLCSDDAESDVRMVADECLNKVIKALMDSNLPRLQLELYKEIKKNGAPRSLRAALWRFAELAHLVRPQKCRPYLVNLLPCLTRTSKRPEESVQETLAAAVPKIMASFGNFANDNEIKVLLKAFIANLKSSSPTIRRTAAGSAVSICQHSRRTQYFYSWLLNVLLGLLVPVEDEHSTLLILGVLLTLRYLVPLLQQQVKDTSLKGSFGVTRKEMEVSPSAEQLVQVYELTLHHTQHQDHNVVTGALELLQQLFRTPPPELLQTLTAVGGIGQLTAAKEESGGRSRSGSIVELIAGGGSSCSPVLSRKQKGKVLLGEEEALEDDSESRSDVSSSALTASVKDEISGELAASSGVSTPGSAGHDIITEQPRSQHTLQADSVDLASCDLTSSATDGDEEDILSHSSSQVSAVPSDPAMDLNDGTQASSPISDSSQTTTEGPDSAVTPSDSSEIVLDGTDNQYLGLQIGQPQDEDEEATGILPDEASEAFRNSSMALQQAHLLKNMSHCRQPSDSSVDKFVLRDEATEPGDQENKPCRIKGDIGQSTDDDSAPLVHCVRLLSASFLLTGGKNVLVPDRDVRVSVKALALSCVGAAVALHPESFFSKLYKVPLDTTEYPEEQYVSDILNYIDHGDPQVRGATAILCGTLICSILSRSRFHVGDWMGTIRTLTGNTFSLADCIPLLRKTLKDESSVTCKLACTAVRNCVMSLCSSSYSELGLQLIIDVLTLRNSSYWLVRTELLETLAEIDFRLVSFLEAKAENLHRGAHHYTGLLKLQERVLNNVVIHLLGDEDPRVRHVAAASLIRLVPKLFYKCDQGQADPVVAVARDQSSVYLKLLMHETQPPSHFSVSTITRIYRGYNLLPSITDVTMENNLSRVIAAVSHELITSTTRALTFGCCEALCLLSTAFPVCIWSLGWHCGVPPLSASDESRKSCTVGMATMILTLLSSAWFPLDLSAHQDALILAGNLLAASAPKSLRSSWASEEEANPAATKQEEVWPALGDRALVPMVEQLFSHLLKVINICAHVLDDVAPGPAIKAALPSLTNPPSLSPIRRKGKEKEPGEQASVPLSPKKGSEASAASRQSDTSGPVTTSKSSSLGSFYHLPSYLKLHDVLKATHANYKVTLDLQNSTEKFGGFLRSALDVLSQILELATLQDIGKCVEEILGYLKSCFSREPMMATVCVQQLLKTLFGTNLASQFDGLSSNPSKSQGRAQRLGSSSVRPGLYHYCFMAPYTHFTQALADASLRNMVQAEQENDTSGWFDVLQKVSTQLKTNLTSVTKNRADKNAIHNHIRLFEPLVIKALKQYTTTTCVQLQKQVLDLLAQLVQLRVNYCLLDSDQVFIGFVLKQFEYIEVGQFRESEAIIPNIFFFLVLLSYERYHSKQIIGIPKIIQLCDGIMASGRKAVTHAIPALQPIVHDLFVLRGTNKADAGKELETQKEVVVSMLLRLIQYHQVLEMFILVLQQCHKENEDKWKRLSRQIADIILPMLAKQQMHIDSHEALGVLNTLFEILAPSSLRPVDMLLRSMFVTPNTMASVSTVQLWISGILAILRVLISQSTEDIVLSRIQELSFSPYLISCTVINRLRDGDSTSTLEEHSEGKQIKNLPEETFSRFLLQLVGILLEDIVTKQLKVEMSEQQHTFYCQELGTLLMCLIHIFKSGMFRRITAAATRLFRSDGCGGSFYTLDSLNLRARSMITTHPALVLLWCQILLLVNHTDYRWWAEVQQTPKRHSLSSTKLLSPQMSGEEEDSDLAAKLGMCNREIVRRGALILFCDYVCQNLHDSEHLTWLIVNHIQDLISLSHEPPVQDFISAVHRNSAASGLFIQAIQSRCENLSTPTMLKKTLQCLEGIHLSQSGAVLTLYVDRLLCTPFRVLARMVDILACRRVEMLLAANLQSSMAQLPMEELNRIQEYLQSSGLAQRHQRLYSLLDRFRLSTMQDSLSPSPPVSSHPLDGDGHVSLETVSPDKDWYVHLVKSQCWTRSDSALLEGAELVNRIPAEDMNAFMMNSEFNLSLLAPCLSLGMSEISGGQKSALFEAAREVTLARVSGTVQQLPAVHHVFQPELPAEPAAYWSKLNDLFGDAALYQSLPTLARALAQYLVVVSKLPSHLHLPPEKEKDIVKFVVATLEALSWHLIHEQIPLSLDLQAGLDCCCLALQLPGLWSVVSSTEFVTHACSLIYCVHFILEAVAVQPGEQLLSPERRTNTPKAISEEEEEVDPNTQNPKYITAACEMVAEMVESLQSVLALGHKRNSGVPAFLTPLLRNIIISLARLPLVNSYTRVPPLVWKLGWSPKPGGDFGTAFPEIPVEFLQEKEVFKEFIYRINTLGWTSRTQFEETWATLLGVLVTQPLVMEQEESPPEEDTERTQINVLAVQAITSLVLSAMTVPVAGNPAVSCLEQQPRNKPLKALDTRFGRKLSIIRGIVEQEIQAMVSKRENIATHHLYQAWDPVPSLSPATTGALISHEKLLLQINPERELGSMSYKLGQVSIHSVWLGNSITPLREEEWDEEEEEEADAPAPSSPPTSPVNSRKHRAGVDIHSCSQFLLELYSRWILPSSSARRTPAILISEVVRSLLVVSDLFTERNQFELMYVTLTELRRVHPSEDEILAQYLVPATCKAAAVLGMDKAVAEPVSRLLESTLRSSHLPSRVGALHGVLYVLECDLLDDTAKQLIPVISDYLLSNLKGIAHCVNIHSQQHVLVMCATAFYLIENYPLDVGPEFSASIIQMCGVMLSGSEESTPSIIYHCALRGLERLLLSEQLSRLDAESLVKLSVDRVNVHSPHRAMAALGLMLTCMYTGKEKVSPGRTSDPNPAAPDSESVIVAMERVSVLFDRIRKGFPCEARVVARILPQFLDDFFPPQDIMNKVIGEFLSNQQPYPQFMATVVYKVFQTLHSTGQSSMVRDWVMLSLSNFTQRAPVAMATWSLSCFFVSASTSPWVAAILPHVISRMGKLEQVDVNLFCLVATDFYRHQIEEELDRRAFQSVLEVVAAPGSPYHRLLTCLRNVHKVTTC

C=C1CCN([C@@H](CC(C)C)C(=O)NCCc2ccc(Cl)c(Cl)c2)S(=O)(=O)c2ccccc21 [Compound 9h, (S)-N-(3,4-Dichlorophenethyl)-4-methyl-2-(5-methylene-1,1-dioxido-4,5-dihydrobenzo[f][1,2]thiazepin-2(3H)-yl) pentanamide]
Inhibition of CaMK2γ enzyme activity (in words) [1]: statistically significant impact; also recorded: statistically significant effect on inhibition | IC50 [2]: 550 nM | kinetic solubility (Kinetic solubility): 0.6 µM (≈ 0.297 µg/mL) | permeability (PAMPA assay) (PAMPA permeability): 7.6e-07 cm/s | Protection against mHtt toxicity (in words) [3]: barely measurable activity; also recorded: do not show protection; also recorded: did not show any significant effect | Inhibition of DAPK1 enzyme activity (in words) [4]: but not DAPK1 activity | Cytotoxicity (SH-SY5Y cells, 24 h) (SH-SY5Y cells): >300 µM
